# Shown is part of a subset that was picked to be rich in hits.
# Lmaj promast: inhibitors of Leishmania major promastigote growth; Leishmania major promastigotes, resazurin fluorescence viability; 200,000 tested, 9% active; inhibition, % at 10 µM; in the data active = inhibition above about 50%;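 note: promastigotes grown with compound for 44 hours at 28 °C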
# Hsp70 activator: transcriptional activators of Hsp70. 200,000 tested, 0.04% active. HeLa Hsp70 promoter luciferase reporter, luminescence; scaled: vehicle 0, proteasome-inhibitor control 100%. activation, % at 10 µM. AID 1203;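 active = activation above the mean across all tested compounds plus 3 SD, cutoff set per campaign, cut at about 5.5% in these data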;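 note: 100% = MG132 at 30 µM as the positive control and 0% = DMSO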
# HSF1 inhib: HSF1 inhibition | NIH3T3-HGL HSE-luciferase, MG132-induced, luminescence 8 h; hits give low values | AID 2098 | 300,000 tested, 0.77% active | activity change, negative = inhibition, % at 7.5 µM (by protocol);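 active = more than half of replicate wells show activity change below -50%, luminescence cut by over half; inconclusive = some wells, but at most half, below -50%; inactive = no replicate well below -50%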;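 note: luciferase reports HSF-1 transcriptional activity via heat shock element; 0% = median of DMSO wells and -100% = zero luminescence signal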
# HSF1 activator: increases HSF-1 driven luciferase reporter signal; activation, % at 9 µM; 300,000 tested, 1.7% active; NIH3T3-HGL HSF-1 luciferase reporter, MG132, 8 h; 100% = twice DMSO control signal;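 active = mean replicate activation of at least 50% with a set share of replicates each reaching 50%; inconclusive = only one of those two conditions met; inactive = mean below 50% and too few replicates reaching it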;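 note: 0% = median of the neutral control wells and 100% = twice that signal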
# T cruzi inh: blocks replication of Trypanosoma cruzi | T. cruzi beta-gal in NIH3T3, luminescence, 90 h | inhibition, % (concentration not given with the values) | AID 1885 | 300,000 tested, 1.4% active;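 active = mean inhibition across valid replicates above about 55%, limit read from the data; inconclusive = mean below that limit but half or more replicates reach it; inactive = mean below it, under half of replicates reach it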;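 note: signal also drops with host cell toxicity which is not excluded here; 0% = plate median of DMSO wells and 100% = zero luminescence signal; higher percent means less beta-gal luminescence so fewer parasites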
#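 System: Mouse NIH/3T3 fibroblasts infected with β-gal-expressing T. cruzi Tulahuen C4 | Quantity: NIH/3T3 cells, 5,000 per well | Reagent: 5000 reporter trypomastigotes per well | Dosing: Compound pinned at 50 nL/well, DMSO | Schedule: 3 h host attachment, then at least 90 h co-culture | Detection: GalScreen luminescence, 60 min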
# Active calls of the source: *; ? = inconclusive; . = no result given.
SMILES,Lmaj promast,Hsp70 activator,HSF1 inhib,HSF1 activator,T cruzi inh
CC(SCc1ccccc1)C(=O)N/N=C/c1ccc2c(c1)OCO2 (centres undefined),75*,0,-12,-29,3
O=C(NCc1ccccc1)c1cccc(NS(=O)(=O)c2cccc3cccnc23)c1,54*,0,0,6,-13
NCc1oc(-c2ccccc2)cc1C(=O)O,-7,0,-6,-3,5
Cc1ccc(-n2c(SCC(=O)NCCN3C(=O)CSC3=O)nnc2-c2cccc(C)c2)cc1,3,0,5,-12,14
CCc1nnc(NC(=O)CCC(=O)N2CCN(c3cccc(Cl)c3)CC2)s1,.,.,6,14,10
COc1ccc(C2CC(c3ccccc3)=NN2c2ccc(C(N)=O)cc2)cc1 (centres undefined),.,.,2,9,10
O=C(OC(C(=O)NCc1ccc(F)cc1)c1ccccc1)c1ccco1 (centres undefined),.,.,2,10,-13
COc1ccccc1CNS(=O)(=O)c1c(C)[nH]c(C)c1C(=O)N1CCCC1,.,.,-3,16,-11
Clc1ccc(CN(Cc2ccccc2)C(c2cccs2)c2nnnn2C2CCCC2)cc1 (centres undefined),87*,0,-4,-9,50
CCC(=O)NC(c1ccccc1OC)c1ccc2cccnc2c1O (centres undefined),100*,0,-6,-7,60*
CN(CC(=O)Nc1cccc(F)c1)C(=O)C1CC(=O)N(Cc2ccco2)C1 (centres undefined),.,.,-3,-15,-14
O=C(Nc1ccc2oc(-c3ccccc3)nc2c1)c1ccncc1,11,0,5,6,-8
OC(COc1ccc2c(c1)OCO2)CN1CCCCC1 (centres undefined),-8,0,-10,-16,-8
O=C(c1ccc2c(=O)n(Cc3ccccc3Cl)c(=S)[nH]c2c1)N1CCOCC1,.,.,9,18,-13
O=C(COC(=O)/C(=C/c1cccs1)c1cccs1)NC(c1ccccc1)c1ccccc1,97*,0,-1,-1,-8
O=C(Cc1ccc(Cl)cc1)Oc1cccc2cccnc12,97*,0,.,.,.
O=C(Nc1cc([N+](=O)[O-])ccc1Cl)C(Sc1ccccc1)c1ccccc1 (centres undefined),96*,0,3,11,0
CCOc1cc(/C=C2\CN(C)C/C(=C\c3ccc(O)c(OCC)c3)C2=O)ccc1O,.,.,19,24,62*
CC(=C\c1ccccc1)/C=C1/SC(=S)N(CCC(=O)Nc2ccccn2)C1=O,20,0,-91*,-93,14
O=C(O)c1cc(Cl)c2c(c1)OCO2,.,.,1,-20,-15
COc1ccc(OC)c(C2CC(c3ccccc3)=NN2C(=S)Nc2ccccc2)c1 (centres undefined),.,.,1,0,3
CC(C)CC(=O)NC(Nc1ccc([N+](=O)[O-])cc1)C(Cl)(Cl)Cl (centres undefined),10,0,-2,-2,-4
COc1ccc(CN2CCC(n3nccc3NC(=O)C3CCCC3)CC2)cc1,.,.,-8,-12,31
Cc1ccc(OCC(O)Cn2nc(C)cc2C)cc1 (centres undefined),-7,0,4,12,-12
Cc1ccc(O)c(NC(=O)c2cc(C)no2)c1,.,.,60,100*,-6
SMILES,Lmaj promast,Hsp70 activator,HSF1 inhib,HSF1 activator,T cruzi inh
COc1ccccc1CNC(=O)COc1cccc(-n2cnnn2)c1,.,.,-4,21,-1
COc1c(Cl)cc(Cl)cc1C(=O)Nc1ccc(NC(C)=O)cc1,60*,0,-1,0,-9
Cc1ccc(C(C(=O)NC2CCCCC2)N(Cc2cccnc2)C(=O)C2COc3ccccc3O2)o1 (centres undefined),64*,0,21,48,33
Cn1c(N=Nc2ccccc2)nc2ccccc21,53*,0,-7,6,5
Cc1ccc(-n2nc(C)c3cc(C(=O)O)sc32)cc1,-9,0,-69*,-76,-8
O=C(NCC1CCCO1)c1ccccc1OCc1ccc(Cl)cc1 (centres undefined),.,.,5,12,3
CC1CCc2c(sc3nc(CN4CCOCC4)nc(N4CCc5ccccc5C4)c23)C1 (centres undefined),13,0,-1,-10,16
CN(C)CCn1c(=O)n(Cc2ccccc2)c(=O)c2c3c(sc21)CCCCC3,.,.,3,18,59*
COc1ccc(CNC(=O)CCSCc2ccccc2C)cc1,-10,0,-7,-4,-7
CN(Cc1ccccc1)C(=O)c1cn(C)c2ccc(S(=O)(=O)N3CCCC3)cc2c1=O,.,.,-5,7,3
CCOc1ccc(Nc2ccc3nonc3c2[N+](=O)[O-])cc1,.,.,-2,-15,1
Cc1ccc(N(CC(=O)NCc2ccco2)C(=O)CCC(=O)Nc2nccs2)c(C)c1,.,.,-12,-4,3
COc1cccc(CNC(=O)c2cccc(S(=O)(=O)N3CCN(C)CC3)c2)c1,.,.,9,2,-2
O=S(=O)(c1ccc(NC(=S)NCc2ccncc2)cc1)N1CCCCC1,.,.,3,27,7
COc1cccc(/C=N/n2c(N)c(S(=O)(=O)c3cccs3)c3nc4ccccc4nc32)c1,-2,0,-9,-29,28
c1ccc(N=Nc2ccc3cccccc2-3)cc1,.,.,48,75*,-3
CN(C)CCCNC(=O)c1cc2c3ccccc3n(C)c2s1,91*,0,-1,-12,74*
CCCCn1cnc2sc(-c3ccccc3)cc2c1=O,7,0,32,56*,8
O=C(CSc1nc2ccc(Cl)cc2[nH]1)c1cccs1,.,.,17,8,-4
COc1ccc2nc(NC(=O)c3cccnc3SC)sc2c1,81*,0,23,48,12
O=C(Cc1cc(=O)[nH][nH]1)N/N=C/C=C/c1ccccc1,72*,0,4,-5,-5
Cc1ccc(SCc2nc(N)nc(Nc3ccccc3C)n2)cc1C,11,0,8,25,4
COc1cccc(C(=O)N2CCC(n3nccc3NC(=O)C(OC)c3ccccc3)CC2)c1 (centres undefined),.,.,2,-6,2
Cn1c(=O)[nH]c(=O)c2c1nc(N1CCNCC1)n2Cc1cccc2ccccc12,83*,0,3,8,4
Cc1ccccc1N1C(=O)C(Oc2ccc(Cl)cc2)C1CNC(C)(C)C (centres undefined),87*,0,7,14,18
Cc1oncc1C(=O)Nc1ccc2ccccc2c1,.,.,42,66*,1
COC(=O)c1ccc(NC(=O)CNCc2ccncc2)cc1,56*,0,-5,6,-9

# Assay outcomes as filed in PubChem.
